Data published in publication PMC9890663 (RSC Advances, 2023).
≈ marks a conversion by molar mass, not a printed value. Where “and” joins values, the source holds several entries; their conditions need not be identical. Equal entries are not always repeated. Where two headings read alike, the source gives them in different places. Each block holds one compound with its values, some of them ahead of it.

Legend:
calf thymus DNA (ct-DNA) [1] = conditions: DNA intercalator; cited from earlier work
P. aeruginosa PAO1 = test: MIC, broth microdilution; type: cell-based; conditions: Pseudomonas aeruginosa, PAO1, 24 h
C. albicans ATCC 10231 [2] = test: MIC, broth microdilution; type: cell-based; conditions: Candida albicans, ATCC10231, 24 h
Summary of the method: (§1)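 Broth microdilution. S. aureus ATCC 25923 followed CLSI M07-A8 at 5 × 10^5 cfu mL−1; Candida strains followed EUCAST yeast method v7.3.1 at 1 × 10^5 cfu mL−1. Test compound from a 50 mg mL−1 DMSO stock was tested from 500 μg mL−1 downward, with final DMSO <1% v/v. MIC was the lowest concentration inhibiting growth after 24 h at 37 °C, read on a plate reader.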

C. albicans ATCC 10231 [3] = test: Inhibition of hyphae formation on Spider medium; type: cell-based, Candida albicans; conditions: 0.5 × MIC, vs DMSO control
S. aureus ATCC 25923 = test: MIC, broth microdilution; type: cell-based; conditions: Staphylococcus aureus, ATCC25923, 24 h
Summary of the method: as §1

MRC-5 cells = test: Antiproliferative activity, MTT assay; type: cell-based, human
C. albicans = conditions: cited from earlier work
[4] = target: bovine serum albumin (BSA) (Bos taurus, UniProt P02769); test: BSA fluorescence emission quenching; type: binding
Sequence of bovine serum albumin (BSA) (P02769 25-607): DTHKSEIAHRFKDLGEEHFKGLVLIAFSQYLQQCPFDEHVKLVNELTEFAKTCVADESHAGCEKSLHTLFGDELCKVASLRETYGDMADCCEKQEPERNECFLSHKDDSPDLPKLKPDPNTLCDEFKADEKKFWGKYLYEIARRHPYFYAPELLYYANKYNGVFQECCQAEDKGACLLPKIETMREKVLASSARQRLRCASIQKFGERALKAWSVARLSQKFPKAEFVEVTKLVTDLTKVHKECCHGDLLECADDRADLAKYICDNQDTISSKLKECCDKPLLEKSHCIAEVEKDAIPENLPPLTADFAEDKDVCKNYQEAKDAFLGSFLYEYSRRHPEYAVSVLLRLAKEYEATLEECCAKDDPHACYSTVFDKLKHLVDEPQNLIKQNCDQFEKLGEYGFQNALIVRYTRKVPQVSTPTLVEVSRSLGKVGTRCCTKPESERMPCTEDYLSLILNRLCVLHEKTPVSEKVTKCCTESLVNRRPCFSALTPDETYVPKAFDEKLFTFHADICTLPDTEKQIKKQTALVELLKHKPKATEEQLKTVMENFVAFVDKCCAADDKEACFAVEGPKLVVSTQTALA
Summary of the method: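 Tryptophan fluorescence quenching of 5 μM BSA in PBS pH 7.4, titrated with test compound (DMSO stock) up to 130 μM. Excitation was 290.0 nm and spectra were recorded at 295.0–500.0 nm, with quenching monitored at 365.0 nm. Ksv came from a Stern–Volmer plot, and Kq from Ksv with τ0 of 10^-8 s. KA and binding-site number n came from a log(F0−F)/F vs log[complex] plot.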

[5] = test system: Chromobacterium violaceum CV026; test: Anti-quorum sensing disc assay, violacein production; type: cell-based; conditions: 100 μg per disc
Summary of the method: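 Agar-overlay disc assay. Inocula were grown overnight in LB at 30 °C and 180 rpm, with antibiotic for CV026. 50.0 μL of culture was seeded into 0.3% semi-solid LB agar and overlaid on LB plates. CV026 received N-hexanoyl-L-homoserine lactone (final 5.0 μM); S. marcescens ATCC 27117 received no autoinducer. Compound was placed on sterile discs and plates incubated overnight at 30 °C. Pigment inhibition was scored as white halo width (mm), distinct from growth-clearance zones.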

C. albicans ATCC 10231 [6] = test: Biofilm formation assay, crystal violet staining; type: cell-based, Candida albicans; conditions: MIC of the complexes applied
Summary of the method: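 Candida albicans ATCC 10231 biofilm assay, starting inoculum 1 × 10^6 cfu mL−1. Test compound was applied as two-fold serial dilutions from 3.5 down to 0.05 μg mL−1, then incubated 48 h at 37 °C. Adherent biomass was stained with crystal violet and read at 590.0 nm. The assay was repeated three times.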

calf thymus DNA (ct-DNA) [7] = test: Competitive EthBr-ct-DNA fluorescence emission study; type: binding
Summary of the method: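 Ethidium bromide displacement on calf thymus DNA in PBS pH 7.4, with ct-DNA quantified by A260 (ε 6.6 × 10^3 M−1 cm−1). [DNA]/[EthBr] was held at 10 while test compound (10 mM DMSO stock) was increased. Excitation was 545.0 nm, emission 550.0–750.0 nm. Ksv and Kq (τ0 10^-8 s) came from the Stern–Volmer equation; KA and n from a log(F0−F)/F vs log[complex] plot.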

Compound: C[n+]1c2ccccc2c(-c2c3ccccc3[n+](C)c3ccccc23)c2ccccc21 [lucigenin]
Hypochromism (calf thymus DNA (ct-DNA) [1]): 50%

MIC (P. aeruginosa PAO1): > 1830 µM and > 500 µg/mL
MIC (C. albicans ATCC 10231 [2]): > 1830 µM and > 500 µg/mL
MIC (S. aureus ATCC 25923): > 1830 µM and > 500 µg/mL
Compound: COC(=O)c1cnc(-c2cnccn2)cc1C(=O)OC [py-2pz, dimethyl 6-(pyrazine-2-yl)pyridine-3,4-dicarboxylate]
C. albicans hyphae formation (C. albicans ATCC 10231 [3]): did not show a potency to inhibit C. albicans filamentous growth
IC50 (MRC-5 cells; Homo sapiens, MRC5, 48 h, MRC-5, 48 h treatment): 120 µg/mL (≈ 439 µM)

Compound: [CuCl2(py-2metz)]n
MIC (C. albicans): 31.25 µg/mL

Compound: {[Ag(NO3)(py-2pz)]·0.5H2O}n [Complex 4]
Hypochromism ([4]; BSA fluorescence at 365.0 nm): 60.5%
K sv ([4]; Stern-Volmer constant, BSA 5 μM, PBS pH 7.4): (2.10 ± 0.02) × 10^4 M^−1
K A ([4]; binding constant, BSA): 21500 M⁻¹
K q ([4]; quenching rate constant, BSA): 2.1e+12 M⁻¹ s⁻¹
clear zones of inhibition (antibacterial effect) [5]: 5 mm
percentage of the formed C. albicans biofilms (C. albicans ATCC 10231 [6]): 62%
Hypochromism (calf thymus DNA (ct-DNA) [7]; EthBr-ct-DNA fluorescence): 15.4%
K sv (calf thymus DNA (ct-DNA) [7]; Stern-Volmer constant, EthBr-ct-DNA, PBS pH 7.4): (1.14 ± 0.01) × 10^3 M^−1
K A (calf thymus DNA (ct-DNA) [7]; binding constant, ct-DNA): 2000 M⁻¹
K q (calf thymus DNA (ct-DNA) [7]; quenching constant, EthBr-ct-DNA): 1.14e+11 M⁻¹ s⁻¹
fold less toxic against MRC-5 than AgSD (MRC-5 cells): 1.7 fold
